According to publication PMC8161485 (ACS Central Science, 2021):

Target: T1, P450BM3 variant V-H10(A87I) (Priestia megaterium, UniProt P14779, A181T/A185V/A198V/A291V/E253G/F206C/F88I/H237Q/L354V/P143S/R256S/S227R/T176I/V79N)
T1 sequence (P14779 1-1049 V79N/F88I/P143S/T176I/A181T/A185V/A198V/F206C/S227R/H237Q/E253G/R256S/A291V/L354V): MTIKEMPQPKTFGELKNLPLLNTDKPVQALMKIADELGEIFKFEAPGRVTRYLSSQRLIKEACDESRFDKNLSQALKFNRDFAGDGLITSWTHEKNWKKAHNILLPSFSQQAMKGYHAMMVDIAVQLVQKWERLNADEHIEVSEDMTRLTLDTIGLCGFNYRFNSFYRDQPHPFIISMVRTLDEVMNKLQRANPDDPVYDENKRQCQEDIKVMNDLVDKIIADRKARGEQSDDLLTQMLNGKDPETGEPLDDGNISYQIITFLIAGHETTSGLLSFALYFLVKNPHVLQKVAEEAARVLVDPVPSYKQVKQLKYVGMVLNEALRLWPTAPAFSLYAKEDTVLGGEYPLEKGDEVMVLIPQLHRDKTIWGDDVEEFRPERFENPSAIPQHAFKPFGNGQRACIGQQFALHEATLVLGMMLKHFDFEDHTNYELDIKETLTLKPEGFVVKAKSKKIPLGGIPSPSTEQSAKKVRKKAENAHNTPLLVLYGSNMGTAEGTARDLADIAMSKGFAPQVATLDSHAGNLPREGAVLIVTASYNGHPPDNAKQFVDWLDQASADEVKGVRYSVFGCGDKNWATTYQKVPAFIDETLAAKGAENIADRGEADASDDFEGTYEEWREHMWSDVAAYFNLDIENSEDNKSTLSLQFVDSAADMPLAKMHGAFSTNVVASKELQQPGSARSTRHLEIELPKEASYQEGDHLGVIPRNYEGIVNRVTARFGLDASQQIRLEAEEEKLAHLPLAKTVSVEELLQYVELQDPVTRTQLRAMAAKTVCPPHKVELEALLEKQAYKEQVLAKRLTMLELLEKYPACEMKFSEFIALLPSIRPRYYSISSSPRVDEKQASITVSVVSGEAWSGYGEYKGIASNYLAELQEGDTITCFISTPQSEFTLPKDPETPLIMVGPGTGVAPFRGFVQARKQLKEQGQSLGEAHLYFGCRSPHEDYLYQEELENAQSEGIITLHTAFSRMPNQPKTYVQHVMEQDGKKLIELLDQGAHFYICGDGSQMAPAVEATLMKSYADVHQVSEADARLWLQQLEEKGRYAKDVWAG
Assay: Heme spin shift binding of MCL to P450 variant V-H10
Set-up: species or system Bacillus megaterium
In short: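 Purified P450 (3 μM) in 50 mM potassium phosphate, pH 8.0, titrated with test compound (5–2000 μM) from a 50 mM ethanol stock. A difference spectrum (350–500 nm) was taken at each step. Absorbance change at 390/420 nm (high/low spin) was plotted against concentration, with KD from a nonlinear 1:1 binding fit. At least triplicate, room temperature.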

SMILES: C=C1C(=O)O[C@H]2[C@H]1CCC(C)=C1CC[C@@](C)(O)[C@@H]12 [MCL, micheliolide]
- Kd: 1250 ± 54 µM
